Test results reported in ChEMBL document CHEMBL4007456, “Heterocyclyl Tetracyclines. 1. 7-Trifluoromethyl-8-Pyrrolidinyltetracyclines: Potent, Broad Spectrum Antibacterial Agents with Enhanced Activity against Pseudomonas aeruginosa” (2017).
≈ marks a conversion by molar mass, not a printed value.

Tests used:
Format in all cases: functional
Klebsiella pneumoniae = test: Antibacterial activity against gram-negative Klebsiella pneumoniae KP457 harboring blacTX-M-15 extended spectrum beta-lactamase gene by CLSI method
Procedure, shortened: (§1)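 CLSI broth microdilution MIC in fresh cation-adjusted Mueller Hinton broth, supplemented with defibrinated horse blood where appropriate. Compounds serially diluted in sterile deionized water. Runs accepted when comparator antibiotics against ATCC quality-control strains fell within recommended ranges.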

Pseudomonas aeruginosa = test: Antibacterial activity against gram-negative Pseudomonas aeruginosa PA555 by CLSI method
Procedure, shortened: (§2)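 Broth microdilution MIC per CLSI in cation-adjusted Mueller Hinton broth, prepared fresh and held at 4 °C. Defibrinated horse blood added where appropriate. Compounds serially diluted in sterile deionized water. Strains from ATCC unless otherwise noted. Runs accepted when comparator antibiotics fell within QC ranges for ATCC quality control strains.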

Staphylococcus aureus [1] = test: Antibacterial activity against gram-positive Staphylococcus aureus SA101 by CLSI method; procedure, shortened: as §2
Burkholderia cenocepacia = test: Antibacterial activity against gram-negative Burkholderia cenocepacia BC240 by CLSI method
Procedure, shortened: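 Defibrinated horse blood added where appropriate. Compounds serially diluted in sterile deionized water. Strains from ATCC unless otherwise noted. Runs accepted when comparator antibiotics fell within QC ranges for ATCC quality control strains.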

[2] = tested on: Stenotrophomonas maltophilia; test: Antibacterial activity against gram-negative Stenotrophomonas maltophilia SM256 by CLSI method; procedure, shortened: as §2
Streptococcus pneumoniae = test: Antibacterial activity against gram-positive Streptococcus pneumoniae SP160 harboring tet(M) by CLSI method; procedure, shortened: as §1
Staphylococcus aureus [3] = test: Antibacterial activity against gram-positive Staphylococcus aureus SA158 harboring tet(K) by CLSI method; procedure, shortened: as §1
Escherichia coli [4] = test: Antibacterial activity against gram-negative Escherichia coli EC155 harboring tet(A) by CLSI method; procedure, shortened: as §1
Acinetobacter baumannii = test: Antibacterial activity against gram-negative Acinetobacter baumannii AB250 by CLSI method; procedure, shortened: as §2
Escherichia coli [5] = test: Antibacterial activity against gram-negative Escherichia coli EC107 by CLSI method; procedure, shortened: as §2
Staphylococcus aureus [6] = test: Antibacterial activity against gram-positive Staphylococcus aureus SA161 harboring tet(M) by CLSI method; procedure, shortened: as §1
Enterococcus faecium = test: Antibacterial activity against gram-positive Enterococcus faecium EFm404 harboring tet(M) by CLSI method; procedure, shortened: as §1
Enterococcus faecalis = test: Antibacterial activity against gram-positive Enterococcus faecalis EFs327 harboring tet(M) by CLSI method; procedure, shortened: as §1
Enterobacter cloacae = test: Antibacterial activity against gram-negative Enterobacter cloacae EC1603 harboring tet(A) by CLSI method; procedure, shortened: as §1
Proteus mirabilis = test: Antibacterial activity against gram-negative Proteus mirabilis PM385 by CLSI method; procedure, shortened: as §2

Row | SMILES | MIC (Klebsiella pneumoniae) [µg/mL] | MIC (Pseudomonas aeruginosa) [µg/mL] | MIC (Staphylococcus aureus [1]) [µg/mL] | MIC (Burkholderia cenocepacia) [µg/mL] | MIC [2] [µg/mL] | MIC (Streptococcus pneumoniae) [µg/mL] | MIC (Staphylococcus aureus [3]) [µg/mL] | MIC (Escherichia coli [4]) [µg/mL] | MIC (Acinetobacter baumannii) [µg/mL] | MIC (Escherichia coli [5]) [µg/mL] | MIC (Staphylococcus aureus [6]) [µg/mL] | MIC (Enterococcus faecium) [µg/mL] | MIC (Enterococcus faecalis) [µg/mL] | MIC (Enterobacter cloacae) [µg/mL] | MIC (Proteus mirabilis) [µg/mL]
1 | CN(C)[C@@H]1C(O)=C(C(N)=O)C(=O)[C@@]2(O)C(O)=C3C(=O)c4c(O)cc([C@@H]5CCCN5C)c(C(F)(F)F)c4C[C@H]3C[C@@H]12 | 2 (≈ 3.54 µM) | 8 (≈ 14.1 µM) | 0.125 (≈ 0.221 µM) | 4 (≈ 7.07 µM) | 0.125 (≈ 0.221 µM) | ≤ 0.0156 | ≤ 0.0156 | 0.5 (≈ 0.884 µM) | 0.25 (≈ 0.442 µM) | 0.0312 (≈ 0.0552 µM) | 2 (≈ 3.54 µM) | – | – | – | –
2 | CN(C)[C@@H]1C(O)=C(C(N)=O)C(=O)[C@@]2(O)C(O)=C3C(=O)c4c(O)cc([C@@H]5CCCN5)cc4C[C@H]3C[C@@H]12 | 0.5 (≈ 1.03 µM) | 16 (≈ 33.1 µM) | 4 (≈ 8.27 µM) | > 32 | 32 (≈ 66.2 µM) | 8 (≈ 16.5 µM) | 0.5 (≈ 1.03 µM) | 4 (≈ 8.27 µM) | > 32 | 0.25 (≈ 0.517 µM) | > 32 | 16 (≈ 33.1 µM) | > 32 | 4 (≈ 8.27 µM) | 0.25 (≈ 0.517 µM)
3 | CC1CCNC1c1cc(O)c2c(c1C(F)(F)F)C[C@H]1C[C@H]3[C@H](N(C)C)C(O)=C(C(N)=O)C(=O)[C@@]3(O)C(O)=C1C2=O (stereo not given in full) | 1 (≈ 1.77 µM) | 8 (≈ 14.1 µM) | 0.125 (≈ 0.221 µM) | 4 (≈ 7.07 µM) | 0.5 (≈ 0.884 µM) | ≤ 0.0156 | ≤ 0.0156 | 2 (≈ 3.54 µM) | 1 (≈ 1.77 µM) | ≤ 0.0156 | 8 (≈ 14.1 µM) | 0.5 (≈ 0.884 µM) | 1 (≈ 1.77 µM) | 2 (≈ 3.54 µM) | 2 (≈ 3.54 µM)
4 | CC1CCC(c2cc(O)c3c(c2C(F)(F)F)C[C@H]2C[C@H]4[C@H](N(C)C)C(O)=C(C(N)=O)C(=O)[C@@]4(O)C(O)=C2C3=O)N1C (stereo not given in full) | 8 (≈ 13.8 µM) | > 32 | 0.5 (≈ 0.863 µM) | 8 (≈ 13.8 µM) | 2 (≈ 3.45 µM) | 0.0312 (≈ 0.0538 µM) | 0.125 (≈ 0.216 µM) | 2 (≈ 3.45 µM) | 2 (≈ 3.45 µM) | 0.5 (≈ 0.863 µM) | 1 (≈ 1.73 µM) | 1 (≈ 1.73 µM) | 2 (≈ 3.45 µM) | 16 (≈ 27.6 µM) | 4 (≈ 6.9 µM)
5 | CCCN1CCC[C@H]1c1cc(O)c2c(c1C(F)(F)F)C[C@H]1C[C@H]3[C@H](N(C)C)C(O)=C(C(N)=O)C(=O)[C@@]3(O)C(O)=C1C2=O | 16 (≈ 27 µM) | > 32 | 0.25 (≈ 0.421 µM) | 16 (≈ 27 µM) | 4 (≈ 6.74 µM) | ≤ 0.0156 | 0.125 (≈ 0.211 µM) | 2 (≈ 3.37 µM) | 4 (≈ 6.74 µM) | 1 (≈ 1.68 µM) | 1 (≈ 1.68 µM) | 1 (≈ 1.68 µM) | 1 (≈ 1.68 µM) | 32 (≈ 53.9 µM) | 8 (≈ 13.5 µM)
6 | CCN1CCC[C@H]1c1cc(O)c2c(c1C(F)(F)F)C[C@H]1C[C@H]3[C@H](N(C)C)C(O)=C(C(N)=O)C(=O)[C@@]3(O)C(O)=C1C2=O | 4 (≈ 6.9 µM) | 32 (≈ 55.2 µM) | 0.0312 (≈ 0.0538 µM) | 8 (≈ 13.8 µM) | 1 (≈ 1.73 µM) | ≤ 0.0156 | ≤ 0.0156 | 0.5 (≈ 0.863 µM) | 1 (≈ 1.73 µM) | ≤ 0.0156 | 1 (≈ 1.73 µM) | 0.125 (≈ 0.216 µM) | 0.5 (≈ 0.863 µM) | 4 (≈ 6.9 µM) | 4 (≈ 6.9 µM)
7 | CC1CCC(c2cc(O)c3c(c2C(F)(F)F)C[C@H]2C[C@H]4[C@H](N(C)C)C(O)=C(C(N)=O)C(=O)[C@@]4(O)C(O)=C2C3=O)N1 (stereo not given in full) | 0.25 (≈ 0.442 µM) | 8 (≈ 14.1 µM) | 0.125 (≈ 0.221 µM) | 4 (≈ 7.07 µM) | 0.25 (≈ 0.442 µM) | ≤ 0.0156 | ≤ 0.0156 | 0.5 (≈ 0.884 µM) | 0.5 (≈ 0.884 µM) | ≤ 0.0156 | 1 (≈ 1.77 µM) | 0.25 (≈ 0.442 µM) | 1 (≈ 1.77 µM) | 8 (≈ 14.1 µM) | 0.5 (≈ 0.884 µM)
8 | CN(C)[C@@H]1C(O)=C(C(N)=O)C(=O)[C@@]2(O)C(O)=C3C(=O)c4c(O)cc([C@@H]5CCCN5CC5CC5)c(C(F)(F)F)c4C[C@H]3C[C@@H]12 | 16 (≈ 26.4 µM) | > 32 | 0.5 (≈ 0.826 µM) | 16 (≈ 26.4 µM) | 4 (≈ 6.6 µM) | 0.0312 (≈ 0.0515 µM) | 0.125 (≈ 0.206 µM) | 2 (≈ 3.3 µM) | 4 (≈ 6.6 µM) | 1 (≈ 1.65 µM) | 1 (≈ 1.65 µM) | 1 (≈ 1.65 µM) | 1 (≈ 1.65 µM) | 32 (≈ 52.8 µM) | 8 (≈ 13.2 µM)
9 | COc1c(C2CCCN2)cc(O)c2c1C[C@H]1C[C@H]3[C@H](N(C)C)C(O)=C(C(N)=O)C(=O)[C@@]3(O)C(O)=C1C2=O (stereo not given in full) | 2 (≈ 3.89 µM) | 32 (≈ 62.3 µM) | 8 (≈ 15.6 µM) | > 32 | > 32 | 4 (≈ 7.79 µM) | 2 (≈ 3.89 µM) | > 32 | > 32 | 2 (≈ 3.89 µM) | > 32 | 16 (≈ 31.2 µM) | 32 (≈ 62.3 µM) | > 32 | 4 (≈ 7.79 µM)
10 | CN(C)[C@@H]1C(O)=C(C(N)=O)C(=O)[C@@]2(O)C(O)=C3C(=O)c4c(O)cc([C@H]5CCCN5)c(C(F)(F)F)c4C[C@H]3C[C@@H]12 | 0.125 (≈ 0.227 µM) | 8 (≈ 14.5 µM) | 0.125 (≈ 0.227 µM) | 8 (≈ 14.5 µM) | 1 (≈ 1.81 µM) | 1 (≈ 1.81 µM) | 0.0312 (≈ 0.0566 µM) | 2 (≈ 3.63 µM) | 2 (≈ 3.63 µM) | ≤ 0.0156 | 16 (≈ 29 µM) | 4 (≈ 7.25 µM) | 16 (≈ 29 µM) | 8 (≈ 14.5 µM) | 0.5 (≈ 0.907 µM)
11 | CC(C)N1CCC[C@H]1c1cc(O)c2c(c1C(F)(F)F)C[C@H]1C[C@H]3[C@H](N(C)C)C(O)=C(C(N)=O)C(=O)[C@@]3(O)C(O)=C1C2=O | 8 (≈ 13.5 µM) | 32 (≈ 53.9 µM) | 0.125 (≈ 0.211 µM) | 16 (≈ 27 µM) | 4 (≈ 6.74 µM) | ≤ 0.0156 | 0.0625 (≈ 0.105 µM) | 1 (≈ 1.68 µM) | 2 (≈ 3.37 µM) | 0.125 (≈ 0.211 µM) | 2 (≈ 3.37 µM) | 0.25 (≈ 0.421 µM) | 0.5 (≈ 0.842 µM) | 16 (≈ 27 µM) | 4 (≈ 6.74 µM)
12 | CC(C)CN1CCC[C@H]1c1cc(O)c2c(c1C(F)(F)F)C[C@H]1C[C@H]3[C@H](N(C)C)C(O)=C(C(N)=O)C(=O)[C@@]3(O)C(O)=C1C2=O | > 32 | > 32 | 2 (≈ 3.29 µM) | > 32 | > 32 | 0.5 (≈ 0.823 µM) | 1 (≈ 1.65 µM) | > 32 | > 32 | 4 (≈ 6.58 µM) | 2 (≈ 3.29 µM) | 1 (≈ 1.65 µM) | 1 (≈ 1.65 µM) | > 32 | > 32
13 | CC1CCN(C)C1c1cc(O)c2c(c1C(F)(F)F)C[C@H]1C[C@H]3[C@H](N(C)C)C(O)=C(C(N)=O)C(=O)[C@@]3(O)C(O)=C1C2=O (stereo not given in full) | 4 (≈ 6.9 µM) | 32 (≈ 55.2 µM) | 0.5 (≈ 0.863 µM) | 16 (≈ 27.6 µM) | 1 (≈ 1.73 µM) | ≤ 0.0156 | 0.0312 (≈ 0.0538 µM) | 2 (≈ 3.45 µM) | 8 (≈ 13.8 µM) | 0.0625 (≈ 0.108 µM) | 4 (≈ 6.9 µM) | 2 (≈ 3.45 µM) | 4 (≈ 6.9 µM) | 2 (≈ 3.45 µM) | 8 (≈ 13.8 µM)
14 | CN(C)c1c(C2CCCN2)cc(O)c2c1C[C@H]1C[C@H]3[C@H](N(C)C)C(O)=C(C(N)=O)C(=O)[C@@]3(O)C(O)=C1C2=O (stereo not given in full) | – | – | 2 (≈ 3.8 µM) | > 32 | 32 (≈ 60.8 µM) | 2 (≈ 3.8 µM) | 1 (≈ 1.9 µM) | 32 (≈ 60.8 µM) | > 32 | 2 (≈ 3.8 µM) | 32 (≈ 60.8 µM) | – | – | – | –
